# The source made the active and inactive calls. The rule behind the calls is not given here.
# How the values were obtained:
# CDK9/cyclin T1 = CDK9/cyclin T1 (Homo sapiens, UniProt P50750); test: Inhibition of CDK9/CycT1 (unknown origin) using TAMRA-Rbtide and ATP as substrate after 1 hr; type: protein-complex assay
# [1] = biological target: Cyclin-dependent kinase 2/cyclin E1 (Homo sapiens) (UniProt P24864+P24941); test: Inhibition of CDK2/CycE (unknown origin) using FAM labeled peptide as substrate at 10 uM by IMAP FAM FP assay; type: protein-complex assay
# Procedure, shortened: (§1)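 Run by contract partners as an IMAP fluorescence polarization assay. […] Enzyme amount was set to give 50% substrate turnover. Compounds were added in DMSO, IMAP binding solution added after the kinase step, then FP read.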
# [2] = biological target: Cyclin-dependent kinase 4/cyclin D1 (Homo sapiens) (UniProt P11802+P24385); test: Inhibition of CDK4/CycD1 (unknown origin) using FAM labeled peptide as substrate at 10 uM by IMAP FAM FP assay; type: protein-complex assay; procedure, shortened: as §1
# [3] = system: Human immunodeficiency virus 1; test: Antiviral activity against HIV1 HTLV-3B infected in human MT4 cells assessed as inhibition of virus proliferation by measuring host cell viability at 1250 nM relative to control; type: functional
# Procedure, shortened: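 HIV-1 HTLV-IIIB (3400 TCID50/mL per well; titre set by virus yield assay) infected MT4 cells, 2−3 × 10⁴/well in RPMI1640 with 10% FCS, penicillin and streptomycin, cultured as for the 7-day viability assay (37 °C, 5% CO2). Test compounds were at 1250 nM and AZT control at 25 nM. Read-out was MTT (4 h, DMSO, A540), given relative to infected untreated cells (100%).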
# [4] = Cytotoxicity against human MT4 cells assessed as cell viability at 2500 nM after 7 days by MTT assay relative to control; type: cell-based; conditions: read-out: Activity
# Procedure, shortened: (§2)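 MT4 cells (2−3 × 10⁴/well) in RPMI1640 with 10% FCS, penicillin and streptomycin, exposed to compound at 2500 or 1250 nM for 7 days at 37 °C, 5% CO2. MTT added for 4 h, supernatant removed, formazan dissolved in DMSO, absorbance read at 540 nm. Viability expressed relative to untreated cells (100%).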
# [5] = Cytotoxicity against human MT4 cells assessed as cell viability at 1250 nM after 7 days by MTT assay relative to control; type: cell-based; conditions: read-out: Activity; procedure, shortened: as §2
# [6] = biological target: CDK9/cyclin T1 (Homo sapiens) (UniProt O60563+P50750); test: Competitive inhibition of CDK9/CycT1 (unknown origin) using ATP as substrate; type: protein-complex assay
# Procedure, shortened: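 Kinase inhibition measured with inhibitor held constant at 260 nM across five ATP concentrations, printed as 1.33, 4, 12 (K_mATP), 36 and 108 […]. Ki taken from measured IC50 via the Cheng−Prusoff equation, with the IC50/Ki ratio compared across ATP levels.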
# Chain of CDK9/cyclin T1 (O60563 whole entry): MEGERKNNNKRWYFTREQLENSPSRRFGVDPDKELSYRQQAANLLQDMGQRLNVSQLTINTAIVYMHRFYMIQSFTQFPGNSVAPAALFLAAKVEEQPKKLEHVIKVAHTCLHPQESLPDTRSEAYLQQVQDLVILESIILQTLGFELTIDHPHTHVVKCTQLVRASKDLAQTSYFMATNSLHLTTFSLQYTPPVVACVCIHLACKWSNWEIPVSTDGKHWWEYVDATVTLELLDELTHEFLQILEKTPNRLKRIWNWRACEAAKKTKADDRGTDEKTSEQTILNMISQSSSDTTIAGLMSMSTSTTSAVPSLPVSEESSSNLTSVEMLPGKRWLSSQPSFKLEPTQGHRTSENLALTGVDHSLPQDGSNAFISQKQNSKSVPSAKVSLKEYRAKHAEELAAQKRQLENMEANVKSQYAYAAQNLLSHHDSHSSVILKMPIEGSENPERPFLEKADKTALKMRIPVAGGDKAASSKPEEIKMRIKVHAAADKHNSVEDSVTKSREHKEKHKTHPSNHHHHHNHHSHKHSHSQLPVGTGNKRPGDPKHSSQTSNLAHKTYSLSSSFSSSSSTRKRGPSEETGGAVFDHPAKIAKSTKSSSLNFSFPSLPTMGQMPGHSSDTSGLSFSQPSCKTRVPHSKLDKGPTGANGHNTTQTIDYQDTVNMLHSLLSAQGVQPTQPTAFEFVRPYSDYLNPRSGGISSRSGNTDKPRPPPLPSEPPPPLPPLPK
# Chain of CDK9/cyclin T1 (P50750 whole entry): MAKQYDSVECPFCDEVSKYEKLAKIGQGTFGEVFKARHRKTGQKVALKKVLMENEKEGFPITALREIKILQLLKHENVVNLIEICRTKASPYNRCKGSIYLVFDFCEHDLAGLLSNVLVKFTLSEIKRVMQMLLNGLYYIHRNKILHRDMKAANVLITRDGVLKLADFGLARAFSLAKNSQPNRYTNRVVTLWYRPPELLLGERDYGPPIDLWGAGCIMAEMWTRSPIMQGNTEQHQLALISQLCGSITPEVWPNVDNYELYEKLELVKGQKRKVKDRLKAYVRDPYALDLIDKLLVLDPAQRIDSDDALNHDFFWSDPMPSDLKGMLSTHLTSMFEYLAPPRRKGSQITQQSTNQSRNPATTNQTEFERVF
IC50 (CDK9/cyclin T1),Compound,also measured
580 nM,COc1ccccc1-c1cc(Nc2ccc(P(=O)(O)O)cc2)ncn1,–
> 10000 nM,CCOP(=O)(OCC)c1ccc(Nc2cc(-c3cccc([N+](=O)[O-])c3)ncn2)cc1,–
2390 nM,CCCP(=O)(Cc1cccc(Nc2cc(-c3cccc(OC)c3OC)ncn2)c1)OCC (stereo not drawn),–
210 nM,CCCP(=O)(Cc1cccc(Nc2cc(-c3ccccc3OC(C)C)ncn2)c1)OCC (stereo not drawn),–
2100 nM,O=[N+]([O-])c1cccc(-c2cc(Nc3ccc(CP(=O)(O)O)cc3)ncn2)c1,–
652 nM,CCCP(=O)(Cc1ccc(Nc2cc(-c3ccccc3OC)ncn2)cc1)OCC (stereo not drawn),–
517 nM,CCOP(=O)(Cc1cccc(Nc2cc(-c3ccccc3OC)ncn2)c1)c1ccccc1 (stereo not drawn),–
1400 nM,CCOP(=O)(OCC)C(O)c1cccc(Nc2cc(-c3cccc(N)c3)ncn2)c1 (stereo not drawn),–
1130 nM,Nc1cccc(-c2cc(Nc3ccc(CP(=O)(O)O)cc3)ncn2)c1,–
6940 nM,CCCP(=O)(Cc1cccc(Nc2cc(-c3cccc(OC)c3)ncn2)c1)OCC (stereo not drawn),–
5410 nM,CCCP(=O)(Cc1cccc(Nc2cc(-c3ccc(OC)cc3)ncn2)c1)OCC (stereo not drawn),–
> 10000 nM,CCOP(=O)(CC)c1ccc(Nc2cc(-c3cccc([N+](=O)[O-])c3)ncn2)cc1 (stereo not drawn),–
> 10000 nM,CCOP(=O)(OCC)c1ccc(Nc2cc(-c3cccc(N)c3)ncn2)cc1,inhibition [1]: 18%; inhibition [2]: 35%
5530 nM,CCCP(=O)(Cc1ccc(Nc2cc(-c3cccc([N+](=O)[O-])c3)ncn2)cc1)OCC (stereo not drawn),–
> 10000 nM,CCOP(=O)(OCC)c1cccc(Nc2cc(-c3cccc([N+](=O)[O-])c3)ncn2)c1,–
186 nM,CCCP(=O)(Cc1cccc(Nc2cc(-c3ccc(F)cc3OC)ncn2)c1)OCC (stereo not drawn),–
4580 nM,CCOP(=O)(OCC)C(O)c1ccc(Nc2cc(-c3cccc([N+](=O)[O-])c3)ncn2)cc1 (stereo not drawn),–
> 10000 nM,CCOP(=O)(CC)c1cccc(Nc2cc(-c3cccc([N+](=O)[O-])c3)ncn2)c1 (stereo not drawn),–
601 nM,CCCP(=O)(Cc1cccc(Nc2cc(-c3ccccc3Oc3ccccc3)ncn2)c1)OCC (stereo not drawn),–
254 nM,CCCP(=O)(Cc1cccc(Nc2cc(-c3ccccc3OCC)ncn2)c1)OCC (stereo not drawn),competitive inhibition (qualitative) [6]: Active
261 nM,CCCP(=O)(O)Cc1cccc(Nc2cc(-c3ccccc3OC)ncn2)c1,competitive inhibition (qualitative) [6]: Active

IC50 (CDK9/cyclin T1),Compound,also measured
8060 nM,CCCP(=O)(Cc1cccc(Nc2cc(-c3cccc([N+](=O)[O-])c3)ncn2)c1)OCC (stereo not drawn),–
> 10000 nM,CCCP(=O)(Cc1cccc(Nc2cc(-c3ccccc3CC)ncn2)c1)OCC (stereo not drawn),–
248 nM,CCCOc1ccccc1-c1cc(Nc2cccc(CP(=O)(CCC)OCC)c2)ncn1 (stereo not drawn),competitive inhibition (qualitative) [6]: Active
> 10000 nM,CCCP(=O)(OCC)c1ccc(Nc2cc(-c3cccc(N)c3)ncn2)cc1 (stereo not drawn),–
346 nM,CCOP(=O)(CC)Cc1cc(Nc2cc(-c3cccc(N)c3)ncn2)ccc1C (stereo not drawn),–
1150 nM,CCCP(=O)(OCC)c1ccc(Nc2cc(-c3ccccc3OC)ncn2)cc1 (stereo not drawn),–
> 10000 nM,CCCP(=O)(OCC)c1ccc(Nc2cc(-c3cccc([N+](=O)[O-])c3)ncn2)cc1 (stereo not drawn),–
3320 nM,Nc1cccc(-c2cc(Nc3ccc(P(=O)(O)O)cc3)ncn2)c1,inhibition [1]: 98%; inhibition [2]: 67%
> 10000 nM,CCOP(=O)(Cc1ccc(Nc2cc(-c3cccc([N+](=O)[O-])c3)ncn2)cc1)OCC,–
1020 nM,CCOP(=O)(Cc1cccc(Nc2cc(-c3cccc(N)c3)ncn2)c1)c1ccccc1 (stereo not drawn),–
682 nM,CCCP(=O)(Cc1cccc(Nc2cc(-c3cccc(N)c3)ncn2)c1)OCC (stereo not drawn),–
> 10000 nM,CCOP(=O)(c1ccccc1)c1ccc(Nc2cc(-c3cccc([N+](=O)[O-])c3)ncn2)cc1 (stereo not drawn),–
7470 nM,CCCP(=O)(Cc1ccc(Nc2cc(-c3cccc(N)c3)ncn2)cc1)OCC (stereo not drawn),–
510 nM,CCOP(=O)(OCC)C(O)c1ccc(Nc2cc(-c3ccccc3OC)ncn2)cc1 (stereo not drawn),inhibition [1]: 94%; inhibition [2]: 68%
> 10000 nM,CCOP(=O)(OCC)C(O)c1cccc(Nc2cc(-c3cccc([N+](=O)[O-])c3)ncn2)c1 (stereo not drawn),–
4100 nM,O=[N+]([O-])c1cccc(-c2cc(Nc3cccc(P(=O)(O)O)c3)ncn2)c1,–
–,CN1CC[C@H](c2c(O)cc(O)c3c(=O)cc(-c4ccccc4Cl)oc23)[C@H](O)C1,inhibition [1]: 99%; inhibition [2]: 84%
> 10000 nM,CCCP(=O)(Cc1cccc(Nc2cc(-c3cccc(OCc4ccccc4)c3)ncn2)c1)OCC (stereo not drawn),–
> 10000 nM,CCOP(=O)(CC)c1ccc(Nc2cc(-c3cccc(N)c3)ncn2)cc1 (stereo not drawn),–
> 10000 nM,CCOP(=O)(Cc1cccc(Nc2cc(-c3cccc([N+](=O)[O-])c3)ncn2)c1)c1ccccc1 (stereo not drawn),–

Compound,IC50 (CDK9/cyclin T1),also measured
CCOP(=O)(c1ccccc1)c1ccc(Nc2cc(-c3cccc(N)c3)ncn2)cc1 (stereo not drawn),6500 nM,–
CCOP(=O)(CC)Cc1cccc(Nc2cc(-c3cccc([N+](=O)[O-])c3)ncn2)c1 (stereo not drawn),6430 nM,–
CCOP(=O)(OCC)c1ccc(Nc2cc(-c3ccccc3OC)ncn2)cc1,1020 nM,inhibition [1]: 69%; inhibition [2]: 22%
CCOP(=O)(Oc1cc(Nc2cc(-c3ccccc3OC)ncn2)ccc1C)c1ccccc1 (stereo not drawn),4140 nM,inhibition [1]: 8%; inhibition [2]: 19%
CCOP(=O)(CC)Cc1ccc(Nc2cc(-c3cccc(N)c3)ncn2)cc1 (stereo not drawn),7530 nM,–
CCOP(=O)(CC)c1ccc(Nc2cc(-c3ccccc3OC)ncn2)cc1 (stereo not drawn),418 nM,–
CCOP(=O)(Cc1ccc(Nc2cc(-c3ccccc3OC)ncn2)cc1)OCC,490 nM,inhibition [1]: 77%; inhibition [2]: 51%
CCOP(=O)(c1ccccc1)c1ccc(Nc2cc(-c3ccccc3OC)ncn2)cc1 (stereo not drawn),523 nM,–
CCOP(=O)(CC)Cc1ccc(Nc2cc(-c3cccc([N+](=O)[O-])c3)ncn2)cc1 (stereo not drawn),7770 nM,–
CCOP(=O)(Cc1cccc(Nc2cc(-c3cccc(N)c3)ncn2)c1)OCC,332 nM,Host cell viability relative to infected untreated cells [3]: 96%
CCOP(=O)(Cc1cccc(Nc2cc(-c3ccccc3OC)ncn2)c1)OCC,333 nM,"viability at 168 h, 2.5 µM [4]: 100%; viability at 168 h, 1.25 µM [5]: 91%"
CCOP(=O)(CC)c1cccc(Nc2cc(-c3ccccc3OC)ncn2)c1 (stereo not drawn),842 nM,–
CCOP(=O)(Oc1cccc(Nc2cc(-c3ccccc3OC)ncn2)c1)c1ccccc1 (stereo not drawn),3100 nM,–
CCOP(=O)(Nc1cc(Nc2cc(-c3ccccc3OC)ncn2)ccc1C)c1ccccc1 (stereo not drawn),5240 nM,inhibition [1]: 19%; inhibition [2]: 18%
COc1ccccc1-c1cc(Nc2cccc(P(=O)(O)O)c2)ncn1,429 nM,"inhibition [1]: 56%; inhibition [2]: 40%; viability at 168 h, 2.5 µM [4]: 90%; viability at 168 h, 1.25 µM [5]: 90%; Host cell viability relative to infected untreated cells [3]: 130%; competitive inhibition (qualitative) [6]: Active"
CCOP(=O)(Oc1cccc(Nc2cc(-c3cccc([N+](=O)[O-])c3)ncn2)c1)c1ccccc1 (stereo not drawn),> 10000 nM,–
CCP(=O)(O)Cc1cccc(Nc2cc(-c3ccccc3OCc3ccccc3)ncn2)c1,163 nM,"viability at 168 h, 2.5 µM [4]: 104%; viability at 168 h, 1.25 µM [5]: 110%; Host cell viability relative to infected untreated cells [3]: 124%"
CCCP(=O)(Cc1cccc(Nc2cc(-c3ccccc3OCc3ccccc3)ncn2)c1)OCC (stereo not drawn),143 nM,"viability at 168 h, 2.5 µM [4]: 93%; viability at 168 h, 1.25 µM [5]: 86%; Host cell viability relative to infected untreated cells [3]: 148%"
CCOP(=O)(CC)Cc1cccc(Nc2cc(-c3ccccc3OCc3ccccc3)ncn2)c1 (stereo not drawn),212 nM,"viability at 168 h, 2.5 µM [4]: 94%; viability at 168 h, 1.25 µM [5]: 98%; Host cell viability relative to infected untreated cells [3]: 135%"
CCOP(=O)(OCC)c1cccc(Nc2cc(-c3ccccc3OC)ncn2)c1,1040 nM,–
CCOP(=O)(CC)Cc1ccc(Nc2cc(-c3ccccc3OC)ncn2)cc1 (stereo not drawn),743 nM,–
CCOP(=O)(Cc1cc(Nc2cc(-c3ccccc3OC)ncn2)ccc1C)OCC,5220 nM,–
CCOP(=O)(Oc1ccc(Nc2cc(-c3ccccc3OC)ncn2)cc1)c1ccccc1 (stereo not drawn),2840 nM,–
CCOP(=O)(CC)c1cccc(Nc2cc(-c3cccc(N)c3)ncn2)c1 (stereo not drawn),9800 nM,–
CCOP(=O)(Oc1cccc(Nc2cc(-c3cccc(N)c3)ncn2)c1)c1ccccc1 (stereo not drawn),5330 nM,–
CCOP(=O)(Cc1ccc(Nc2cc(-c3cccc(N)c3)ncn2)cc1)OCC,3110 nM,inhibition [1]: 14%; inhibition [2]: 30%
CCOP(=O)(CC)Cc1cc(Nc2cc(-c3cccc([N+](=O)[O-])c3)ncn2)ccc1C (stereo not drawn),7020 nM,–
CCOP(=O)(CC)Cc1cc(Nc2cc(-c3ccccc3OC)ncn2)ccc1C (stereo not drawn),366 nM,–
CCOP(=O)(Cc1cccc(Nc2cc(-c3cccc([N+](=O)[O-])c3)ncn2)c1)OCC,9870 nM,–
